ChEMBL document CHEMBL1155286, “Second generation of 2H-benzimidazole 1,3-dioxide derivatives as anti-trypanosomatid agents: synthesis, biological evaluation, and mode of action studies” (Eur J Med Chem, 2009)
The source made the active and inactive calls. The rule behind the calls is not given here.

Experiments:
Leishmania braziliensis [1] = test: Antiparasitic activity against Leishmania braziliensis MHOM/BR/00/LTB300 after 5 days by MTT assay; assay type: functional; details: MHOM/BR/00/LTB300, 120 h, read-out: ID50
Procedure, shortened: (§1)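 Epimastigotes (T. cruzi strains, BHI-Tryptose + 5% FBS, 28 °C) or L. braziliensis LTB300 promastigotes (axenic RPMI + 5% FBS, 28 °C) from exponential culture in 24-well plates; compounds from DMSO stock added for 5 days. Washed in PBS, 0.4 mg/mL MTT at 37 °C for 3 h, formazan dissolved in DMSO, OD595 read. Triplicate per concentration, six growth controls; 1.0–50.0 μM dose-response, ID50 = concentration reducing absorbance ratio to 50%; three independent experiments.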

Trypanosoma cruzi [2] = test: Antitrypanosomal activity against Trypanosoma cruzi Tulahuen 2 epimastigotes assessed as inhibition of parasite growth after 5 days; assay type: functional; details: for IC50: Trypanosoma cruzi, Tulahuen 2, 120 h, read-out: ID50 (the source's name)
Procedure, shortened: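 Stationary-phase (10-day) Tulahuen 2 epimastigotes inoculated at 1×10^6 cells/mL in BHI-Tryptose + 5% FBS, 28 °C, drug added from DMSO stock (final DMSO ≤0.4%; control 0.4% DMSO). Growth followed as A600; inhibition from day-5 vs day-0 absorbance relative to control. ID50 = concentration reducing absorbance ratio to 50%; three independent experiments.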

J774 = test: Cytotoxicity against mouse J774 cells at 100 uM relative to 5-((hydroxyimino)methyl)-2,2-dimethyl-2H-benzo[d]imidazole 1,3-dioxide; assay type: cell-based; details: j774, 100 µM
Trypanosoma cruzi [3] = test: Antitrypanosomal activity against Trypanosoma cruzi Colombiana assessed as parasitic cytotoxicity at 25 uM after 5 days by MTT assay; assay type: functional
Procedure, shortened: (§2)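 Single 25 μM dose for 5 days on exponential-phase epimastigotes in BHI-Tryptose + 5% FBS, 24-well plates; MTT 0.4 mg/mL, 3 h at 37 °C after PBS wash, formazan in DMSO, OD595. PCyt = [[…] (ODd − ODdm)/(ODc − ODcm)] × 100 with medium-only blanks, compound-in-medium blanks and growth controls; three independent experiments.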

[4] = Selective index, ratio of ID50 for mouse J774 cells to ID50 for Trypanosoma cruzi Tulahuen 2
[5] = Cytotoxicity against mouse J774 cells; assay type: cell-based; details: read-out: ID50 (the source's name)
[6] = Selective index, ratio of ID50 for mouse J774 cells to ID50 for Leishmania braziliensis LTB300
Trypanosoma cruzi [7] = test: Antitrypanosomal activity against Trypanosoma cruzi CL Brener epimastigotes assessed as parasitic cytotoxicity at 25 uM after 5 days by MTT assay; assay type: functional; procedure, shortened: as §2
Trypanosoma cruzi [8] = test: Antitrypanosomal activity against Trypanosoma cruzi Y epimastigotes after 5 days by MTT assay; assay type: functional; details: 120 h, read-out: ID50; procedure, shortened: as §1
Trypanosoma cruzi [9] = test: Decrease of glucose uptake in Trypanosoma cruzi Y epimastigotes after 4 hrs relative to control; assay type: functional, organism-based
Procedure, shortened: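 Y-strain epimastigotes (80×10^6/mL) washed and resuspended in PBS with 1 mM glucose, exposed 4 h to 20 μM compound from DMSO. Parasite-free supernatant refluxed 1 h with Benedict's reagent; remaining glucose quantified at 700 nm against a calibration curve.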

Trypanosoma cruzi [10] = test: Antitrypanosomal activity against Trypanosoma cruzi Colombiana after 5 days by MTT assay; details: 120 h, read-out: ID50
Trypanosoma cruzi [11] = test: Inhibition of Mitochondrial dehydrogenase in Trypanosoma cruzi Y epimastigotes at 20 uM after 30 to 240 mins by MTT dye reduction assay in relative to control
Procedure, shortened: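 Y-strain epimastigotes, 10^6 per well in 500 µL, 20 μM compound, 28 °C for 30–240 min with time-matched untreated controls. MTT (50 µL of 5 mg/mL) added for 4 h more, stopped with acidic isopropanol, A570 read; activity expressed as % of untreated parasites.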

Trypanosoma cruzi [12] = test: Antitrypanosomal activity against Trypanosoma cruzi CL Brener epimastigotes after 5 days by MTT assay; assay type: functional; details: 120 h, read-out: ID50; procedure, shortened: as §1
Trypanosoma cruzi [13] = test: Reduction of end products excretion levels in Trypanosoma cruzi Y epimastigotes after 2 days by [1H]NMR method; assay type: functional, organism-based
Procedure, shortened: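 Y-strain epimastigotes treated 2 days with 5 μM compound; culture centrifuged 1500 g, 10 min, 4 °C, parasite-free supernatant stored at −20 °C. Supernatant plus DMF internal standard and D2O run by 1H NMR with water suppression; metabolite peaks confirmed by spiking and standards, compared to untreated and parasite-free medium.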

Leishmania braziliensis [14] = test: Inhibition of Mitochondrial dehydrogenase in Leishmania braziliensis MHOM/BR/00/LTB300 at 20 uM after 30 to 240 mins by MTT dye reduction assay in relative to control
Trypanosoma cruzi [15] = test: Antitrypanosomal activity against Trypanosoma cruzi CL Brener trypomastigotes infected in Vero cells assessed as parasite lysis at 10 uM after 2 hrs relative to untreated control; assay type: functional
Procedure, shortened: (§3)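 Cell-culture trypomastigotes released from infected Vero cells (37 °C, 5% CO2, 5–7 days), collected by centrifugation and allowed 4 h at 37 °C to swim off. Supernatant parasites exposed to 10.0–50.0 μM for 2–26 h; lysis counted in a Neubauer chamber relative to untreated parasites; three independent experiments.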

Trypanosoma cruzi [16] = test: Antitrypanosomal activity against Trypanosoma cruzi CL Brener trypomastigotes infected in Vero cells assessed as parasite lysis at 10 uM after 22 hrs relative to untreated control; assay type: functional; procedure, shortened: as §3
Trypanosoma cruzi [17] = test: Antitrypanosomal activity against Trypanosoma cruzi CL Brener trypomastigotes infected in Vero cells assessed as parasite lysis at 10 uM after 26 hrs relative to untreated control; assay type: functional; procedure, shortened: as §3
Trypanosoma cruzi [18] = test: Antitrypanosomal activity against Trypanosoma cruzi CL Brener trypomastigotes infected in Vero cells assessed as parasite lysis at 10 uM after 3 hrs relative to untreated control; assay type: functional; procedure, shortened: as §3

| SMILES | IC50 (Trypanosoma cruzi [2]) [µM] | IC50 (Trypanosoma cruzi [8]) [µM] | IC50 (Leishmania braziliensis [1]) [µM] | Activity (J774) [%] | Activity (Trypanosoma cruzi [3]) [%] | Ratio [4] | CC50 [5] [µM] | Ratio [6] | Activity (Trypanosoma cruzi [7]) [%] | further results |
| --- | --- | --- | --- | --- | --- | --- | --- | --- | --- | --- |
| COc1ccc(CC2(C)[N+]([O-])=c3ccccc3=[N+]2[O-])cc1 |  |  | 35 | 0.32 | 30.8 | 8 | > 400 | >11.4 |  | ID50 (Trypanosoma cruzi [2]): > 50 µM |
| [O-][N+]1=c2cc(Cl)c(Cl)cc2=[N+]([O-])C12CCCC2 | 12 | 5.3 | 5.4 | 1.65 | 60.9 | 3.3 | 39 | 7.2 | 67.1 |  |
| COc1ccc2c(c1)=[N+]([O-])C1(CCCC1)[N+]=2[O-] | 25 | 4.9 | > 50 | 0.89 | 17.3 | 4 | 100 | <2 | 62.6 |  |
| CC1CS(=O)(=O)CCN1/N=C/c1ccc([N+](=O)[O-])o1 (centres undefined) [NIFURTIMOX] | 7.7 | 9.7 |  |  | 87 | 44.9 | 346 |  | 90 | Activity (Trypanosoma cruzi [9]): inactive; IC50 (Trypanosoma cruzi [10]): 3.4 µM; Activity (Trypanosoma cruzi [11]): inactive; IC50 (Trypanosoma cruzi [12]): 4.9 µM |
| CC1(C)[N+]([O-])=c2cc(Cl)c(Cl)cc2=[N+]1[O-] | 14.5 | 9.9 | 10.1 | 0.87 | 94.4 | 6.9 | 100 | 9.9 | 88.3 |  |
| CC1(Cc2ccc(Cl)cc2)[N+]([O-])=c2ccccc2=[N+]1[O-] | 40 |  |  | 1.42 |  | 1.4 | 55 |  |  |  |
| CC1(Cc2ccccc2)[N+]([O-])=c2ccccc2=[N+]1[O-] | > 50 |  | 20.7 | 0.46 | 18.6 | <6 | 302 | 14.6 | 47 |  |
| [O-][N+]1=c2ccc(/C=N/O)cc2=[N+]([O-])C12CCCC2 | 19.8 | 5.7 | 26.7 | 0.82 | 29 | 6.6 | 130 | 4.9 | 65.6 |  |
| [O-][N+]1=c2ccc(Br)cc2=[N+]([O-])C12CCCC2 | 16.3 | 3.5 | 26.7 | 0.82 | 83.8 | 6.1 | 100 | 3.7 | 91.5 | Activity (Trypanosoma cruzi [9]): Active; Activity (Trypanosoma cruzi [15]): 0%; Activity (Trypanosoma cruzi [16]): 16%; Activity (Trypanosoma cruzi [13]): Active; Activity (Trypanosoma cruzi [17]): 16%; Activity (Trypanosoma cruzi [11]): inactive; Activity (Leishmania braziliensis [14]): Active; Activity (Trypanosoma cruzi [18]): 35% |
| Cc1c(Sc2ccccc2)[n+]([O-])c2cc(Cl)c(Cl)cc2[n+]1[O-] |  |  |  |  |  |  |  |  |  | Activity (Trypanosoma cruzi [11]): Active |
| CCCCCCCCCCCCCCCCOP(=O)([O-])OCC[N+](C)(C)C [MILTEFOSINE] |  |  | 9 |  |  |  | 136 | 15.1 |  | Activity (Leishmania braziliensis [14]): Active |
| CC1(C)[N+]([O-])=c2ccc(/C=N/O)cc2=[N+]1[O-] |  | 16.4 | > 50 |  | 21.7 | 6.2 | 77 | <1.5 | 46.6 | IC50 (Trypanosoma cruzi [12]): > 40 µM |

Now from value to molecule, other results behind:

| IC50 (Trypanosoma cruzi [2]) [µM] | IC50 (Trypanosoma cruzi [8]) [µM] | SMILES | IC50 (Leishmania braziliensis [1]) [µM] | Activity (J774) [%] | Activity (Trypanosoma cruzi [3]) [%] | Ratio [4] | CC50 [5] [µM] | Ratio [6] | Activity (Trypanosoma cruzi [7]) [%] | further results |
| --- | --- | --- | --- | --- | --- | --- | --- | --- | --- | --- |
| 8.4 |  | CC1(Cc2ccc([N+](=O)[O-])cc2)[N+]([O-])=c2ccccc2=[N+]1[O-] |  | 0.47 |  | 14.5 | 122 |  |  |  |
| 7.4 |  | O=C(Cn1ccnc1[N+](=O)[O-])NCc1ccccc1 [BENZNIDAZOLE] |  |  |  |  |  |  |  | Activity (Trypanosoma cruzi [11]): Active |
| 5.1 | 3.3 | Cc1ccc2c(c1)=[N+]([O-])C(C)(C)[N+]=2[O-] | 30.4 |  | 35.1 |  |  |  | 61.4 | Activity (Trypanosoma cruzi [9]): inactive; Activity (Trypanosoma cruzi [13]): Active; Activity (Trypanosoma cruzi [11]): inactive; Activity (Leishmania braziliensis [14]): inactive |
| 8.1 |  | CC1(C)[N+]([O-])=c2ccc(/C=C/c3ccc(Cl)cc3)cc2=[N+]1[O-] |  | 1.48 |  | 6.4 | 52 |  |  |  |
| 10.1 |  | CC1(C)[N+]([O-])=c2ccc(Cl)cc2=[N+]1[O-] |  | 1.74 |  | 3.8 | 38 |  |  |  |
| 9.5 | 6.4 | [O-][N+]1=c2ccccc2=[N+]([O-])C12CCCC2 | 3.6 | 0.75 | 94.8 | >42.1 | > 400 | >111.1 | 83.7 |  |
| 3.1 |  | CC1(C)[N+]([O-])=c2ccc(/C=C/c3ccc4c(c3)OCO4)cc2=[N+]1[O-] |  | 1.37 |  | 18.7 | 58 |  |  |  |
| 5.4 |  | CCCCCC1(C)[N+]([O-])=c2ccccc2=[N+]1[O-] | > 50 | 0.01 | 77.1 | 43.1 | 233 | <4.7 | 88.2 |  |
